Rows were chosen to be rich in hits. Some 2.5% of all compounds tested hit in one or more screens of this group.
SIRT5 inh – inhibitors of human sirtuin-5 desuccinylase; Q9NXA8; inhibition, % at 15 µM; actives 1.1% (n = 330,000); Purified SirT5, succinyl-peptide AMC, trypsin-coupled fluorescence; in the data active = inhibition above about 15%
Target sequence (Q9NXA8 whole entry, looked up): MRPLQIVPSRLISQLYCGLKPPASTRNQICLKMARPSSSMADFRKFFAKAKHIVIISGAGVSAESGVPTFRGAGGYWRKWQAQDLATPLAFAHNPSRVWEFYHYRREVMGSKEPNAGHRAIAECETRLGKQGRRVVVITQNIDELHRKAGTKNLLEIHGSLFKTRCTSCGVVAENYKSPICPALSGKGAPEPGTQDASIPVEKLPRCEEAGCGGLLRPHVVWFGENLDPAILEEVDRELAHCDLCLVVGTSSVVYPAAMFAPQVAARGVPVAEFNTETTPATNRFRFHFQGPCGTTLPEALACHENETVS
E-selectin induc – induces E-selectin expression in human endothelial cells | activation, % at 7.58 µM | P16581 | actives 0.37% (n = 260,000) | AID 686992 | HUVEC E-selectin immunofluorescence imaging; normalized: neutral wells 0, TNF-alpha wells 100;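 active = mean E-selectin-positive cell signal at least 10% of the positive control, reached in at least 60% of replicates, without over 20% cell loss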
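System: HUVEC, human umbilical vein endothelial cells; quantity: 3,000 cells/well; buffer or medium: EGM-2 medium, gelatin-coated wells; dosing: single-point compound dose; detection: immunofluorescence imaging; evaluation: % PE-positive cells; benchmarks: TNF-alpha, DMSO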
miR122 inh – blocks miR-122 activity in Huh7 sensor cells. actives 0.3% (n = 340,000). Huh7 miR-122 Renilla luciferase sensor, 48 h; neutral wells = 0, positive control = 100. activation (reporter increase), % at 12.5 µM;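 active = mean replicate activation score at least 90 and every replicate individually at or above 90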;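 also: higher luciferase means less miR-122 activity so hits act as miR-122 inhibitors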
FGF22 binding – shifts melting point of recombinant human FGF22 | Q9HCT0 | recombinant FGF22 thermal shift, SYPRO orange fluorescence; percent of sucrose octasulfate shift, DMSO zero | activity (Tm shift, normalised), % at 9.99 µM | actives 1.5% (n = 340,000) | AID 651658;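 active = mean Tm shift, scaled 0 neutral to 100 positive control, at about 1.3% or above, every replicate too, limit read from the data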
Target sequence (Q9HCT0 whole entry, looked up): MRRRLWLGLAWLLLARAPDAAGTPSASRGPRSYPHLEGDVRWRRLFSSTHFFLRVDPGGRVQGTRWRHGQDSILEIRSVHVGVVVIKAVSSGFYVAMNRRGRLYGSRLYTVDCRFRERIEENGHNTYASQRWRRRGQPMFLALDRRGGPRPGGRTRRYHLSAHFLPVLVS
S100A4 MyoIIA – inhibitors of human S100A4 binding to myosin IIA peptide; S100A4/TAMRA-MyoIIA peptide fluorescence polarization; inhibition, % at 10.7 µM; actives 0.14% (n = 360,000); AID 652163; P26447;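 active = mean inhibition of at least 70% across replicates, with every replicate also reaching that level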
Target sequence (P26447 whole entry, looked up): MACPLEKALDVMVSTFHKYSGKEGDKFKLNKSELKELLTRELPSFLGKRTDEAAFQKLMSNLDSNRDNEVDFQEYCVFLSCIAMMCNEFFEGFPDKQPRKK
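Test system: S100A4 monomer protein; Medium: HEPES pH 7.2 with CaCl2, KCl, NaCl, DTT, Triton; Probe or stimulus: TAMRA-labelled myosin IIA heavy-chain peptide probe, 5 nM; Doses: one dose per compound; Times: polarization read 5 min after assay mix addition, stable 5–60 min; Benchmarks: neutral control DMSO, positive control TFP.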
Numbers without * were called inactive; ? = inconclusive; . = no result given; [ ] = remark or other dose.

SMILES	SIRT5 inh	E-selectin induc	miR122 inh	FGF22 binding	S100A4 MyoIIA
Cc1noc(C)c1NC(=O)Nc1cccc2c1O[C@H](CN(C)Cc1ccc(C(=O)Nc3ccccc3N)cc1)[C@H](C)CN([C@@H](C)CO)C2=O	-1.1	-0.2	.	0.2	4.0
Cc1ccc(S(=O)(=O)Nc2ccc3c(c2)C(=O)N([C@@H](C)CO)C[C@H](C)[C@@H](CN(C)C(=O)Nc2cccc4ccccc24)OCCCC[C@@H](C)O3)cc1	15.8*	0.3	-6.8[16.7 µM]	-0.2	-4.0
CC1=CC(C)C2(CO)COC(c3cccnc3)C1C2C (stereo not given)	-0.5	0.0	.	43.0*	-4.8
CN(C)CCN1CCN(C2CN(C3CCCCC3)S(=O)(=O)C2)CC1 (stereo not given)	-1.4	.	5.9	0.0	5.1
CN(c1cccc(NC(=O)c2ccc(Cl)c(S(=O)(=O)Nc3ccccc3)c2)c1)S(C)(=O)=O	.	.	197.0*	.	.
O=S(=O)(c1ccc(Cl)cc1)N1CCC2(CC1)OCCN2S(=O)(=O)c1cccs1	-9.1	-0.1	135.3*	-0.2	6.7
COc1ccc(N(C)S(=O)(=O)c2cccc(C(=O)Nc3ccc(OC)nc3)c2)cc1	-6.2	2.3	.	-0.1	-4.1
O=C1CN(S(=O)(=O)c2cccc(F)c2)C[C@@H]2[C@H](c3ccc(-c4ccccc4)cc3)[C@@H](CO)N12	0.2	-0.4	.	.	-31.5
O=S(=O)(NCc1ccccc1)c1ccc(Cl)c(S(=O)(=O)NCc2ccccc2)c1	.	.	105.8*	.	.
CNC[C@H]1Oc2ccc(NC(=O)NC(C)C)cc2C(=O)N([C@@H](C)CO)C[C@H]1C	-1.3	-2.6	74.0[16.7 µM]	-0.2	7.2
O=C([C@@H]1[C@@H](CO)[C@@H]2Cn3c(ccc(-c4ccccc4F)c3=O)[C@H]1N2C(=O)C1CCC1)N1CCOCC1	-9.9	0.4	3.7[16.7 µM]	-0.2	10.9
CC(C)c1ccccc1OCC(=O)Nc1ccc2[nH]ncc2c1	18.3*	.	13.1	0.0	-1.4
Cc1ccc(-c2nnc(Nc3ccc(CC(N)=O)cc3)c3ccccc23)cc1S(=O)(=O)NCC1CCCO1 (stereo not given)	1.8	.	.	0.0	-4.3
COCC(=O)Nc1ccc2c(c1)C(=O)N(C)C[C@H](OC)[C@@H](C)CN(C(=O)c1ccccc1F)[C@@H](C)CO2	-5.2	-0.3	-0.3[16.7 µM]	0.0	-12.3
COc1ccc(S(=O)(=O)N(C)C[C@@H]2Oc3ccc(NC(=O)NC4CCCCC4)cc3C(=O)N([C@H](C)CO)C[C@H]2C)cc1	0.1	-0.2	-6.8[16.7 µM]	-0.1	-5.0
O=C(CCc1nnc(C2(c3ccc(Cl)cc3)CCC2)o1)NC1CC1	-3.5	1.3	.	43.6*	-2.4
O=C(CSc1nc2ccc([N+](=O)[O-])cc2[nH]1)NC1CCCCCC1	.	.	328.0*	.	.
C[C@@H]1CN([C@@H](C)CO)C(=O)c2cc(C#C[C@@H](C)O)cnc2O[C@H]1CN(C)C(=O)Cc1ccncc1	1.1	-0.8	-6.5[16.7 µM]	-0.5	87.3*
C[C@H]1CN([C@@H](C)CO)C(=O)c2cc(NC(=O)CCN3CCOCC3)ccc2O[C@H]1CN(C)Cc1ccncc1	-4.7	-11.1	1.5[16.7 µM]	0.0	-43.6
C[C@H](CO)N1C[C@H](C)[C@H](CN(C)Cc2ccc(O)cc2)OCc2cnnn2CCCC1=O	-2.5	-0.1	0.9[16.7 µM]	0.1	-23.7
CCOc1cc(/C=N/N2CCN(Cc3ccccc3)CC2)ccc1O	-4.0	.	-11.1	-0.2	0.6
COc1ccc(NS(=O)(=O)c2ccc(OC)c3ccccc23)cn1	.	.	356.4*	.	.
CCC(=O)N[C@@H]1C=C[C@@H](CC(=O)NCc2ccccc2OC)O[C@H]1CO	6.1	-0.5	.	0.4	2.1
Cc1ccc(S(=O)(=O)Nc2ccc3c(c2)C(=O)N([C@@H](C)CO)C[C@@H](C)[C@H](CN(C)S(=O)(=O)c2ccc(Cl)cc2)OCCCC[C@@H](C)O3)cc1	.	0.4	-18.5[16.7 µM]	-0.3	.
C[C@H](CO)N1C[C@H](C)[C@H](CN(C)C(=O)c2ccncc2)Oc2cc(C3=CCCCC3)ccc2S1(=O)=O	-1.6	-0.4	7.5[16.7 µM]	-0.1	-58.2
SMILES	SIRT5 inh	E-selectin induc	miR122 inh	FGF22 binding	S100A4 MyoIIA
O=C(Nc1ccc2c(c1)OCCO2)C1CCN(S(=O)(=O)c2ccc3c(c2)OCCO3)CC1	-2.3	.	3.9	.	2.6
C[C@H](CO)N1C[C@H](C)[C@@H](CN(C)Cc2ccc(-c3ccccc3)cc2)Oc2ccc(NC(=O)CCN3CCOCC3)cc2CC1=O	0.8	-0.3	31.6[16.7 µM]	-0.2	14.1
Cc1ccccc1S(=O)(=O)/N=C(/c1ccccc1)N1CCOCC1	16.4*	.	.	0.0	-0.2
C[C@H]1CN([C@@H](C)CO)C(=O)c2cc(C#CC3(O)CCCC3)cnc2O[C@H]1CN(C)C(=O)Cc1cccnc1	.	-0.1	5.0[16.7 µM]	0.4	7.7
COc1ccccc1NC(=O)c1cccc(N2C(=O)C3C4C=CC(C4)C3C2=O)c1 (stereo not given)	-3.5	.	-11.1	43.9*	-0.8
COc1cc(Cl)c(CN2CCCC(CO)(Cc3ccccc3F)C2)cc1OC (stereo not given)	100.6*	.	0.7	-0.1	-8.1
Cc1ccc(C(=O)O)cc1NC(=S)NC(=O)c1ccc([N+](=O)[O-])c(C)c1	-1.2	.	.	42.9*	2.1
CN(C)c1nn2c(-c3ccccc3)nnc2o1	.	1.0	-5.7	43.2*	0.9
N#C/C(=C(/O)COC(=O)c1ccc(O)cc1)c1nc2ccccc2[nH]1	-1.2	1.1	-0.8	-0.1	-4.7
C[C@@H](NC(=O)C[C@@H]1CC[C@@H](NC(=O)C2CCC2)[C@H](CO)O1)c1ccccc1	-0.9	0.4	.	0.3	3.7
C[C@@H]1CN([C@H](C)CO)C(=O)c2cccc(NS(=O)(=O)c3ccc(F)cc3)c2O[C@H]1CN(C)S(=O)(=O)c1cccs1	0.7	-3.0	-0.4[16.7 µM]	0.0	4.2
O=C(Nc1ccccc1F)N1C[C@@H]2[C@H](c3ccccc31)[C@@H](CO)N2C(=O)C1CCCC1	3.0	-0.1	130.0*[16.7 µM]	0.0	129.5*
COC(=O)c1ccc(Nc2nnc(-c3ccc(C)c(S(=O)(=O)NCC4CCCO4)c3)c3ccccc23)cc1 (stereo not given)	.	-1.0	249.7*	.	.
O=C1c2ccccc2C2=Nc3ccccc3SC(c3ccc(Cl)cc3)C12 (stereo not given)	-3.9	?	.	0.3	-1.0
CN(CC(=O)Nc1c(Cl)cccc1Cl)C(=O)c1ccccc1SCC(=O)N1CCCC1	1.4	-0.4	-1.2	-0.2	4.1
NC(=O)c1ccsc1NC(=O)CSc1nnc(Nc2ccccc2)s1	-1.7	-0.4	.	1.5*	-23.0
Cc1ccc(S(=O)(=O)NCc2ccco2)c(C)c1C	.	.	107.3*	.	.
NS(=O)(=O)c1ccc(NC(=O)COC(=O)COc2ccc(Cl)cc2)cc1	-5.3	.	.	43.1*	-11.3
COc1ccc(S(=O)(=O)Nc2ccc3c(c2)C(=O)N([C@H](C)CO)C[C@H](C)[C@H](CN(C)CC2CC2)OCCCC[C@@H](C)O3)cc1	-0.4	0.1	-4.8[16.7 µM]	-0.1	-8.2
C[C@@H]1CCCCO[C@H](CN(C)C(=O)Nc2ccc(F)cc2)[C@@H](C)CN([C@@H](C)CO)C(=O)c2cc(NC(=O)Nc3ccc(C(F)(F)F)cc3)ccc2O1	0.0	0.0	10.3[16.7 µM]	1.0	-6.5
Cc1ccc(NC(=O)COC(=O)CCc2c[nH]c3ccccc23)cc1[N+](=O)[O-]	-0.3	.	-1.5	43.0*	3.6
CO[C@@H]1CN(C)C(=O)c2cc(NC(=O)C3CC3)ccc2OC[C@H](C)N(C(=O)C2CCOCC2)C[C@@H]1C	-2.7	-0.1	.	0.0	-7.7
